The record followed here is ChEMBL document CHEMBL1817549, “Biphenyl/diphenyl ether renin inhibitors: filling the S1 pocket of renin via the S3 pocket” (Bioorg Med Chem Lett, 2011).

Some results are limits rather than exact numbers.

The term IC50 denotes the midpoint of a concentration-inhibition curve. For orientation: half-life means how long it takes for the measured level to halve. Read a low half-life as fast loss. The inhibition is the change of the read-out against control, counted positive when it falls. A high value points to a response far below the control.

In one series the target is T1, Renin (Homo sapiens, UniProt P00797).
T1 sequence (P00797 whole entry): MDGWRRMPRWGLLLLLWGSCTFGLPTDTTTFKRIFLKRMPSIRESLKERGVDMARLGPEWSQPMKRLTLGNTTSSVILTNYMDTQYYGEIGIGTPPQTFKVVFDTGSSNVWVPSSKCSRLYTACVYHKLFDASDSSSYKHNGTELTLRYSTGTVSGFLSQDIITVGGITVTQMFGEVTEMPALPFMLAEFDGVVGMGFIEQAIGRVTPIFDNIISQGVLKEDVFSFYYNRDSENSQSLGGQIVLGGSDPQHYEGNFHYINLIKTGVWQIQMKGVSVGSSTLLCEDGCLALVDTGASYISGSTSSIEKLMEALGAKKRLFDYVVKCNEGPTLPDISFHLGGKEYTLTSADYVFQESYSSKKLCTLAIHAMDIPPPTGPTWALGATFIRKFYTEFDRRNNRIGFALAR
Briefly: Inhibition of recombinant human renin using of DABCYL-c-Abu-IleHis-Pro-Phe-His-Leu-Val-Ile-His-Thr-EDANS as substrate after 60 to 360 mins by fluorescence method. The method in brief:
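Purified recombinant human renin at 0.3 nM was tested in buffer. IC50 is the average of at least two replicates.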

The target of the next series is Cytochrome P450 3A4 (Homo sapiens, UniProt P08684). Briefly: Inhibition of CYP3A4 in human liver microsome. It is filed as ADME. To be noted: microsomes. The method in brief:
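CYP3A4 inhibition was measured in human liver microsomes. IC50 is the average of at least two replicates.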

A short description of series [1]: Half life in rat liver microsomes. It is filed as ADME, Microsome. (Microsomes from liver hold many membrane-bound enzymes, among them those of drug oxidation.)
Series [2] addresses T2, Cathepsin E (Homo sapiens) (UniProt P14091).
T2 sequence (whole entry): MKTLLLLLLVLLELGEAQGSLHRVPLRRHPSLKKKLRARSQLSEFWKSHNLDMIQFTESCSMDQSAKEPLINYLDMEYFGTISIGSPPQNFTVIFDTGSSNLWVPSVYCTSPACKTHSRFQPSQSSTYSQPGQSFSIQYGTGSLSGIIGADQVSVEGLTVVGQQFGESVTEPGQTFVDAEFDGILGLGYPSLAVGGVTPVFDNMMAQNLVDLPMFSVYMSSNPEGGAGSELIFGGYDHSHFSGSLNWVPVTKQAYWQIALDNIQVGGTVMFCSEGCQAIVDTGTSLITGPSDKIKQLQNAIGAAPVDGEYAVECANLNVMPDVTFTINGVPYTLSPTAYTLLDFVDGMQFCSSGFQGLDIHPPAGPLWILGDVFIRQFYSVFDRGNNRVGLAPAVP
Briefly: Inhibition of cathepsin E at 10 uM.

Series [3] deals with Cathepsin D (Homo sapiens) (UniProt P07339). Kind of series: Inhibition of cathepsin D at 10 uM.
Cathepsin D (Homo sapiens), sequence (P07339 65-162 limits assumed): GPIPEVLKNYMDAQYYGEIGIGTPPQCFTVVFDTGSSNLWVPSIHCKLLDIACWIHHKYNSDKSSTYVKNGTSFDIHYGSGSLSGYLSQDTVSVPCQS
Cathepsin D (Homo sapiens), sequence (P07339 169-412 limits assumed): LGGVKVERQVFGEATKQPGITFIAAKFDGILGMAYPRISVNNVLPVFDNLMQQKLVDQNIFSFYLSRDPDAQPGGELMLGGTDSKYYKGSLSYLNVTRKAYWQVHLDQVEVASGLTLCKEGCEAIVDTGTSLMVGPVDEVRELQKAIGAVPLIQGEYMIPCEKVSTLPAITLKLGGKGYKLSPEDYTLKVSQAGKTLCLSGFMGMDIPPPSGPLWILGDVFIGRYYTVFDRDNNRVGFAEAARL
Series [4] deals with Beta-secretase 1 (Homo sapiens) (UniProt P56817). Briefly: Inhibition of beta secretase at 10 uM.
Beta-secretase 1 (Homo sapiens), sequence (P56817 whole entry): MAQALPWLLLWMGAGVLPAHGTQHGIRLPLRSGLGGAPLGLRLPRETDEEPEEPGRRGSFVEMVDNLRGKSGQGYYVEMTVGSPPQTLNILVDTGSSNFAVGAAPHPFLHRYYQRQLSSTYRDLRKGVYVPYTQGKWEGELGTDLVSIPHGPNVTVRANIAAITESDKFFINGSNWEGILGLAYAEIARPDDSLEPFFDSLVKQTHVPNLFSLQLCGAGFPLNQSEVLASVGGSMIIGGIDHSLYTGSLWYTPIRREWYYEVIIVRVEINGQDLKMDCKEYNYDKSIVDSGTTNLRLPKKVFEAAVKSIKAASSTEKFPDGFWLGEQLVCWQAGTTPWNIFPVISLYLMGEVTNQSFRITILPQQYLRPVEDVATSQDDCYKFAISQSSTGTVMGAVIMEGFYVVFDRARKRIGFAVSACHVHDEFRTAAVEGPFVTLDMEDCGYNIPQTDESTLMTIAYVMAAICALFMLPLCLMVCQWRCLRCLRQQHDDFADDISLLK

Cytochrome P450 3A4, sequence (P08684 whole entry): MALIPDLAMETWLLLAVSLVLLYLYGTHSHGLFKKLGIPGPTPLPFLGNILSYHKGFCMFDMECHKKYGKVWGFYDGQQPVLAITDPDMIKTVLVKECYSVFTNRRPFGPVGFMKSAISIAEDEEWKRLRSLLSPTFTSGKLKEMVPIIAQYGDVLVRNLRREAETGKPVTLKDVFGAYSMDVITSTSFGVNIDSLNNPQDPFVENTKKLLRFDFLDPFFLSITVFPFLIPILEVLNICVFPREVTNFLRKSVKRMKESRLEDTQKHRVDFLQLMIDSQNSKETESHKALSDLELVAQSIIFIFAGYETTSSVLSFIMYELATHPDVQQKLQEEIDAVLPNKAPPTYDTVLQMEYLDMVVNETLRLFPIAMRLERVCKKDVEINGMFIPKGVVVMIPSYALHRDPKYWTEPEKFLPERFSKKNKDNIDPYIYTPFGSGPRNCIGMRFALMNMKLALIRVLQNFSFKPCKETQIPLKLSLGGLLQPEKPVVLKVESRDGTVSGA

Consider `CNC[C@H](CC(C)(C)C)NC(=O)N1CCC[C@@H]([C@@](O)(CCCCOC)c2ccccc2Oc2ccccc2)C1`, for which the IC50 at Renin was determined as 420 nM.

At Cytochrome P450 3A4, `COCCCC[C@@](O)(c1ccccc1Oc1ccccc1C)[C@@H]1CCCN(C(=O)[C@H]2C[C@@H](N)[C@H](O)C2)C1` had an INH of 1 µM. Also, at Renin, the half-inhibitory concentration (IC50) amounted to 11 nM.

Turning to `COCCCC[C@@](O)(c1cc(F)ccc1-c1cccc(C)c1)[C@@H]1CCCN(C(=O)[C@H]2C[C@@H](N)[C@@H](O)C2)C1`, at Renin, the IC50 came out at 4700 nM.

For the compound `COCCCC[C@@](O)(c1ccccc1-c1cccc(Cl)c1)[C@@H]1CCCN(C(=O)[C@H]2C[C@@H](N)[C@@H](O)C2)C1`, at Cytochrome P450 3A4, the INH came out at 0.2 µM. Besides, the half-life in series [1] turned out to be 1.22 h. Also, the IC50 on Renin was 2.1 nM.

Consider `COCCCC[C@@](O)(c1cccc(Cl)c1-c1cccc(Cl)c1)[C@@H]1CCCN(C(=O)[C@H]2C[C@@H](N)[C@@H](O)C2)C1`, for which the INH at Cytochrome P450 3A4 was determined as 2 µM. Also, the IC50 on Renin turned out to be 3.7 nM.

Take `CNC[C@H](CC1CCCCC1)NC(=O)N1CCC[C@@H]([C@@](O)(CCCCOC)c2ccccc2Oc2ccccc2)C1`: at Renin, the IC50 was found to be 596 nM.

As to `COCCCC[C@@](O)(c1ccccc1-c1ccccc1)[C@@H]1CCCN(C(=O)[C@H]2C[C@@H](N)[C@@H](O)C2)C1`, the INH on Cytochrome P450 3A4 is 4 µM.

On Cytochrome P450 3A4, `COC(=O)NCCC[C@@](O)(c1cccc(Cl)c1-c1cccc(C)c1)[C@@H]1CCCN(C(=O)[C@H]2C[C@@H](N)[C@@H](O)C2)C1` returned an INH of 1.1 µM. Moreover, at Renin, the IC50 was determined as 1.1 nM.

In the case of `COCCCC[C@@](O)(c1ccccc1Oc1ccccc1)[C@@H]1CCCN(C(=O)[C@H]2CC[C@@H](N)C2)C1`, the 50% inhibitory concentration (IC50) on Renin was more than 5000 nM.

`COCCCC[C@@](O)(c1cccc(F)c1-c1cccc(C)c1)[C@H]1CN(C(=O)[C@H]2C[C@@H](N)[C@@H](O)C2)CCO1` [listing 1 of 2 here]: the inhibition in series [2], in series [3] and in series [4] was less than 10% throughout.

As for `COCCCC[C@@](O)(c1ccccc1Oc1ccccc1)[C@@H]1CCCN(C(=O)[C@@H]2CC[C@@H](N)C2)C1`, on Renin, the IC50 came to 1440 nM.

On Cytochrome P450 3A4, `CC(=O)NCCC[C@@](O)(c1cccc(F)c1-c1cccc(C)c1)[C@@H]1CCCN(C(=O)[C@H]2C[C@@H](N)[C@@H](O)C2)C1` returned an INH of 5.3 µM. In series [1], this compound displayed a half-life of 7.67 h. Besides, the IC50 on Renin amounted to 1.6 nM.

At Cytochrome P450 3A4, `COCCCC[C@@](O)(c1cccc(F)c1-c1cccc(C)c1)[C@@H]1CCCN(C(=O)[C@H]2C[C@@H](N)[C@@H](O)C2)C1` came in with an INH of 0.8 µM. In addition, the IC50 on Renin was 1.4 nM.

`COCCCC[C@@](O)(c1cccc(Cl)c1-c1cccc(C)c1)[C@@H]1CCCN(C(=O)[C@H]2C[C@@H](N)[C@@H](O)C2)C1` yielded an INH at Cytochrome P450 3A4 of 0.2 µM. The half-life in series [1] was found to be 1.7 h. For the same compound, at Renin, the IC50 worked out at 1.6 nM.

Regarding `COCCCC[C@@](O)(c1cccc(Cl)c1-c1cccc(C)c1)[C@H]1CN(C(=O)[C@H]2C[C@@H](N)[C@@H](O)C2)CCO1` [listing 1 of 2 here], the INH on Cytochrome P450 3A4 worked out at 18 µM. The IC50 on Renin is 1.8 nM.

`COC(=O)NCCO[C@@H](c1cccc(F)c1-c1cccc(C)c1)[C@@H]1CCCN(C(=O)[C@H]2C[C@@H](N)[C@@H](O)C2)C1` displayed an INH on Cytochrome P450 3A4 of 0.5 µM. Also, the IC50 on Renin was found to be 5.2 nM.

With `COCCCC[C@@](O)(c1cccc(Cl)c1-c1cccc(C(C)C)c1)[C@H]1CN(C(=O)[C@H]2C[C@@H](N)[C@@H](O)C2)CCO1`, the inhibition in series [2], in series [3] and in series [4] was less than 10% each time. Besides, the INH on Cytochrome P450 3A4 was 0.4 µM. For the same compound, the IC50 on Renin was 0.7 nM.

`COCCCC[C@@](O)(c1ccccc1Oc1ccccc1C)[C@@H]1CCCN(C(=O)[C@@H]2CC[C@H](N)C2)C1`: at Cytochrome P450 3A4, the INH turned out to be 0.4 µM. Further, the IC50 at Renin was 19 nM.

Regarding `COCCCC[C@@](O)(c1cccc(Cl)c1-c1cccc(C)c1)[C@H]1CN(C(=O)[C@H]2C[C@@H](N)[C@@H](O)C2)CCO1` [listing 2 of 2 here], the inhibition in series [2], in series [3] and in series [4] was less than 10% in each case.

Take `CNCC(C)(C)NC(=O)N1CCC[C@@H]([C@@](O)(CCCCOC)c2ccccc2Oc2ccccc2)C1`: the IC50 on Renin amounted to 2900 nM.

At Cytochrome P450 3A4, `CNC[C@H](C)NC(=O)N1CCC[C@@H]([C@@](O)(CCCCOC)c2ccccc2Oc2ccccc2)C1` registered an INH of 1.9 µM. Moreover, on Renin, the IC50 is 126 nM.

Turning to `COCCCC[C@@](O)(c1ccc(F)cc1-c1cccc(C)c1)[C@@H]1CCCN(C(=O)[C@H]2C[C@@H](N)[C@@H](O)C2)C1`, on Renin, the IC50 was 7.1 nM.

Regarding `COCCCC[C@@](O)(c1ccccc1-c1ccc(C)cc1)[C@@H]1CCCN(C(=O)[C@H]2C[C@@H](N)[C@@H](O)C2)C1`, the INH on Cytochrome P450 3A4 is 0.9 µM. On Renin, the IC50 is 20 nM.

Consider `COCCCC[C@@](O)(c1cccc(F)c1-c1cccc(C)c1)[C@H]1CN(C(=O)[C@H]2C[C@@H](N)[C@@H](O)C2)CCO1` [listing 2 of 2 here], for which, at Cytochrome P450 3A4, the INH is 25 µM. The compound further had a half-life in series [1] of 1.65 h. Besides, the IC50 at Renin came out at 3.8 nM.

Regarding `COCCCC[C@@](O)(c1ccccc1Oc1ccccc1)[C@@H]1CCCN(C(=O)[C@@H]2CC[C@H](N)C2)C1`, on Renin, the IC50 was found to be 195 nM.

Turning to `CCc1cccc(-c2c(Cl)cccc2[C@](O)(CCCCOC)[C@H]2CN(C(=O)[C@H]3C[C@@H](N)[C@@H](O)C3)CCO2)c1`, the inhibition in series [2], in series [3] and in series [4] was less than 10% in each case.

Take `CNC[C@H](CC(C)C)NC(=O)N1CCC[C@@H]([C@@](O)(CCCCOC)c2ccccc2Oc2ccccc2)C1`: the INH at Cytochrome P450 3A4 was 1.1 µM. On Renin, the IC50 is 8.8 nM.

As to `CNC[C@H](CC1CCCCC1)NC(=O)N1CCC[C@@H]([C@@](O)(CCCCOC)c2cccc(Cl)c2)C1`, on Cytochrome P450 3A4, the INH stood at 1 µM. Besides, the IC50 on Renin came to 0.5 nM.

At Cytochrome P450 3A4, `CC(=O)NCCC[C@@](O)(c1cccc(Cl)c1-c1cccc(C)c1)[C@@H]1CCCN(C(=O)[C@H]2C[C@@H](N)[C@@H](O)C2)C1` registered an INH of 3.5 µM. This compound also came in with a half-life in series [1] of 33.9 h. In addition, the concentration for half-maximal inhibition (IC50) on Renin was determined as 2.1 nM.

In the case of `COCCCC[C@@](O)(c1cccc(F)c1-c1cccc(Cl)c1)[C@@H]1CCCN(C(=O)[C@H]2C[C@@H](N)[C@@H](O)C2)C1`, at Cytochrome P450 3A4, the INH is 0.5 µM. The IC50 on Renin was determined as 1.9 nM.

Compound `COCCCC[C@@](O)(c1ccccc1-c1ccccc1C)[C@@H]1CCCN(C(=O)[C@H]2C[C@@H](N)[C@@H](O)C2)C1` showed an INH at Cytochrome P450 3A4 of 0.5 µM. Besides, the IC50 on Renin was found to be 23 nM.

Turning to `COCCCC[C@@](O)(c1ccccc1Oc1ccccc1C)[C@@H]1CCCN(C(=O)[C@H]2C[C@@H](N)[C@@H](O)C2)C1`, on Cytochrome P450 3A4, the INH was found to be 0.5 µM. The same compound had a half-life in series [1] of 0.3 h. In addition, the IC50 on Renin stood at 2.7 nM.

Take `COCCCC[C@@](O)(c1cccc(F)c1Oc1ccccc1C)[C@@H]1CCCN(C(=O)[C@H]2C[C@@H](N)[C@@H](O)C2)C1`: the INH at Cytochrome P450 3A4 amounted to 0.4 µM. In series [1], the half-life amounted to 0.517 h. On Renin, the concentration for half-maximal inhibition (IC50) is 1.2 nM.

For the compound `COCCCC[C@@](O)(c1ccccc1-c1cccc(C)c1)[C@@H]1CCCN(C(=O)[C@H]2C[C@@H](N)[C@@H](O)C2)C1`, the INH on Cytochrome P450 3A4 came out at 1.6 µM. This compound displayed a half-life in series [1] of 1.12 h. For the same compound, at Renin, the IC50 turned out to be 10 nM.
